Test [1] concerns the target T1, Voltage-dependent T-type calcium channel subunit alpha-1H (Homo sapiens, UniProt O95180). The experiment in a line: Antagonist activity at human alpha1H T-type calcium channel expressed in HEK293 cells at 1 uM by patch clamp technique. It counts as functional, cell-based. In short, it runs like this: (§1)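 Whole-cell patch clamp. Peak inward current measured before and after compound addition to the bath.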
Background: The patch-clamp technique gives a direct electrical read-out from membranes.

Test [2] concerns the target Voltage-gated L-type calcium channel (Rattus norvegicus, UniProt P22002+Q02485+P27732). The experiment in a line: Antagonist activity at L-type calcium channel in rat aorta. It counts as functional, tissue-based. Summed up:
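Rat aorta rings contracted near-maximally with KCl. Test compound added at increasing doses, and IC50 taken for inhibition of force as a functional L-type calcium channel read-out.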

The target of test [3] is T1, Voltage-dependent T-type calcium channel subunit alpha-1H. The experiment in a line: Antagonist activity at human alpha1H T-type calcium channel expressed in HEK293 cells by patch clamp technique. Format: functional, cell-based. In short, it runs like this:
as §1

Test [4] in a line: Ratio of IC50 for L-type calcium channel in rat aorta method to IC50 for human T-type calcium channel in patch clamp method. It counts as tissue-based.

This passage reports inhibition, IC50 and Ratio IC50 results from ChEMBL document CHEMBL1143108, “Design and SAR of selective T-type calcium channel antagonists containing a biaryl sulfonamide core” (Bioorg Med Chem Lett, 2008).

pIC50: −log10 of the molar value.

T1 sequence (O95180 whole entry): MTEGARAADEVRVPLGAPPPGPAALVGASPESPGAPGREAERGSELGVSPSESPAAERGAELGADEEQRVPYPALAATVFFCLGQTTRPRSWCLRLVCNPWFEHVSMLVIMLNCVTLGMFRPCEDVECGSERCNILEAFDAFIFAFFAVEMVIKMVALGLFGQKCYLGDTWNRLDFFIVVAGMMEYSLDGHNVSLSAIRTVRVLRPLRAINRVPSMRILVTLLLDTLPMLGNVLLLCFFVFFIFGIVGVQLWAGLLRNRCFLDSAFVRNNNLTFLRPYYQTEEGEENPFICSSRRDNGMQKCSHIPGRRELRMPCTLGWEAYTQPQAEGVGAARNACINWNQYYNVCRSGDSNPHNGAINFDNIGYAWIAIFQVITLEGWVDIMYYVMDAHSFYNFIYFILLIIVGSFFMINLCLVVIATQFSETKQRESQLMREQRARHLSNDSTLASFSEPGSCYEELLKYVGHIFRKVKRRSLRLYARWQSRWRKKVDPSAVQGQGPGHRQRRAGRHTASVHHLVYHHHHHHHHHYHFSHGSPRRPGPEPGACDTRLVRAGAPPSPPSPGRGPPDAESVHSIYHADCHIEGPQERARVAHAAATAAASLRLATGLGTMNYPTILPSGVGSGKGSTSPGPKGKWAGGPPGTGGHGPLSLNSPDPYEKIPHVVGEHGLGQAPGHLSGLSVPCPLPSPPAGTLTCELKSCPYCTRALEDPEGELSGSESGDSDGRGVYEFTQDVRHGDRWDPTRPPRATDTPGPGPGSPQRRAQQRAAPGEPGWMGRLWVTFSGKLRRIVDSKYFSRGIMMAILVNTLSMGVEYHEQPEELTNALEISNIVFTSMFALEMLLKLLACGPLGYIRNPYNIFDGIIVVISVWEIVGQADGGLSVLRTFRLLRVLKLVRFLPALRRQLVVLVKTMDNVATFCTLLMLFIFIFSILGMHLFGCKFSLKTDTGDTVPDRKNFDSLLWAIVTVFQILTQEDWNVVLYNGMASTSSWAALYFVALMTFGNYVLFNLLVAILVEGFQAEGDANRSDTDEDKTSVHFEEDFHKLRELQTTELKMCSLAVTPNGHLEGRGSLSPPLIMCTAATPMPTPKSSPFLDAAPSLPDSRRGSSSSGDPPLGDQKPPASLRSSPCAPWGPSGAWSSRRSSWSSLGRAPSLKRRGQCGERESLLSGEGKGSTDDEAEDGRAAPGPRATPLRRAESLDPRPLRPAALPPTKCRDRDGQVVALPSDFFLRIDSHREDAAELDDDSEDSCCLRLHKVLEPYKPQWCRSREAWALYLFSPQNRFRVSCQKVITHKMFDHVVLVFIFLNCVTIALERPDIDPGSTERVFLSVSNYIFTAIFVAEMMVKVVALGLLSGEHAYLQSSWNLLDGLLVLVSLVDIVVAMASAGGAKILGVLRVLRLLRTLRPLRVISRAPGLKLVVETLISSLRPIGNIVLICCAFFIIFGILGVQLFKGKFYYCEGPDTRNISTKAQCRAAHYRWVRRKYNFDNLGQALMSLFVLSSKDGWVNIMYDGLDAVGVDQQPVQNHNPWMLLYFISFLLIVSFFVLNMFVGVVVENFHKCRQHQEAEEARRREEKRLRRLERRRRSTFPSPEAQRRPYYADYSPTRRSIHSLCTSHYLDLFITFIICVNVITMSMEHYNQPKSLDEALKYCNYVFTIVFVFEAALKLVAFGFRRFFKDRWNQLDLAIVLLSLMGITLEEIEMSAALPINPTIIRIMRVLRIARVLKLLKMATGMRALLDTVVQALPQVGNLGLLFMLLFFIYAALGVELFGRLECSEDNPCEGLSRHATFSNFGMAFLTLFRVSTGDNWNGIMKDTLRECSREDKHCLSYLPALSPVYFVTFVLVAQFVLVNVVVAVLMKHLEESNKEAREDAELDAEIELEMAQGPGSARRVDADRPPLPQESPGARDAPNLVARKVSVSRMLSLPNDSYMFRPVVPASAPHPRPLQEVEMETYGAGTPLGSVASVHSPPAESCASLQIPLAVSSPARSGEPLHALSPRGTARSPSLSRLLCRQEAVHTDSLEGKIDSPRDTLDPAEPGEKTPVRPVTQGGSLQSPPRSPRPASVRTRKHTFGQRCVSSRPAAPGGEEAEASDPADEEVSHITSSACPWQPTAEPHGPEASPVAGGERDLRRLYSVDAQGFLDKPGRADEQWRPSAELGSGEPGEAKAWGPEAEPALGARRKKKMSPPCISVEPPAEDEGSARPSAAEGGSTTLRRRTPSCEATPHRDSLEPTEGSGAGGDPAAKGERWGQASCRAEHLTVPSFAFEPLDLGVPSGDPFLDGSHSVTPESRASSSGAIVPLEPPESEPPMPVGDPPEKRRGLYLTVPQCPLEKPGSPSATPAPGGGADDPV

The term inhibition denotes the drop in the measured response relative to a control, in per cent. Turning to `CN(C)CCNC(=O)CN(c1cccc(Cl)c1)S(=O)(=O)c1cccc(NC(=O)CN(C)C(=O)OCc2ccccc2)c1`, the inhibition in test [1] was determined as 22%. Usually IC50 stands for the concentration that inhibits the measured activity by half. What is called pIC50 is the negative decadic logarithm of the IC50, by convention in mol/L. `CC1=C(C(=O)OC(C)C)C(c2cccc(Cl)c2)N(CCCN(C)C(=O)c2ccc(Oc3ccccc3)cc2)C(=O)N1` (stereo unspecified): the IC50 in test [2] turned out to be 2100 nM. Further, in test [3], the negative-log IC50 (pIC50) is 6.60.

Consider `COCC(=O)O[C@]1(CCN(C)CCCc2nc3ccccc3[nH]2)CCc2cc(F)ccc2[C@@H]1C(C)C` [MIBEFRADIL], for which, in test [2], the concentration for half-maximal inhibition (IC50) amounted to 7000 nM. Regarding `CC1=C(C(=O)OC(C)C)C(c2cccc(Cl)c2)N(CCCN(C)C(=O)c2ccc(Oc3ccccc3)cc2)C(=O)N1` (single isomer, unassigned; enantiomer 1), the negative-log IC50 (pIC50) in test [3] is 6.74. With `CC(C)OC(=O)CN(c1cccc(Cl)c1)S(=O)(=O)c1cccc(NC(=O)CCc2ccccc2)c1`, the Ratio IC50 in test [4] is above 55. For the same compound, the IC50 in test [2] is above 30000 nM. The pIC50 in test [3] is 6.27.

As for `CN(CC(=O)Nc1cccc(S(=O)(=O)N(Cc2ccccc2)c2cccc(Cl)c2)c1)C(=O)OCc1ccccc1`, the Ratio IC50 in test [4] stood at 109. For the same compound, the IC50 in test [2] was found to be 12000 nM. For the same compound, the pIC50 in test [3] is 6.96. Consider `CC(C)OC(=O)CN(c1cccc(Cl)c1)S(=O)(=O)c1cccc(NC(=O)Cc2ccccc2)c1`, for which the inhibition in test [1] was 40%. Regarding `CC(=O)Nc1cccc(S(=O)(=O)N(CC(=O)OC(C)C)c2cccc(Cl)c2)c1`, in test [1], the inhibition was determined as 0%. On the same count and under the same terms, next, `CC(=O)N(CCCN(C)S(=O)(=O)c1ccc(Oc2ccccc2)cc1)Cc1cccc(Cl)c1`: 30%.

Take `CC1=C(C(=O)OC(C)C)C(c2cccc(Cl)c2)N(CCCN(C)C(=O)c2ccc(Oc3ccccc3)cc2)C(=O)N1` (single isomer, unassigned; enantiomer 2): in test [2], the IC50 came out at 3800 nM. In test [3], the pIC50 is 6.19. Turning to `CC(C)CCCN(c1cccc(Cl)c1)S(=O)(=O)c1cccc(NC(=O)CN(C)C(=O)OCc2ccccc2)c1`, the Ratio IC50 in test [4] worked out at 67. The IC50 in test [2] is 12000 nM. Further, in test [3], the pIC50 was 6.74.

In the case of `CN(CC(=O)Nc1cccc(S(=O)(=O)N(CC(=O)O)c2cccc(Cl)c2)c1)C(=O)OCc1ccccc1`, in test [1], the inhibition amounted to 11%.

`CC(C)OC(=O)c1ccc(NC(=O)CN(C)C(=O)OCc2ccccc2)cc1-c1cccc(Cl)c1`: the inhibition in test [1] turned out to be 24%. For `CCOC(=O)CN(c1cccc(Cl)c1)S(=O)(=O)c1cccc(NC(=O)CN(C)C(=O)OCc2ccccc2)c1`, the inhibition in test [1] was found to be 35%. `CC(=O)N(CCCN(C)C(=O)c1ccc(Oc2ccccc2)cc1)Cc1cccc(Cl)c1`: the inhibition in test [1] was 5%. With `CC(C)OC(=O)CN(c1cccc(Cl)c1)S(=O)(=O)c1cccc(NC(=O)CN(C)C(=O)OCc2ccccc2)c1`, the Ratio IC50 in test [4] came out at 62. The IC50 in test [2] was found to be 15000 nM. Also, the inhibition in test [1] amounted to 78%. Also, the pIC50 in test [3] is 6.62. `CC(C)OC(=O)c1ccc(NC(=O)CCc2ccccc2)cc1-c1cccc(Cl)c1`: in test [1], the inhibition was determined as 6%. Consider `CC(C)NC(=O)CN(c1cccc(Cl)c1)S(=O)(=O)c1cccc(NC(=O)CN(C)C(=O)OCc2ccccc2)c1`, for which the Ratio IC50 in test [4] is above 17. Also, the IC50 in test [2] is above 30000 nM. The pIC50 in test [3] was 5.77. In the case of `CC(C)OC(=O)CN(c1cccc(Cl)c1)S(=O)(=O)c1cccc(NC(=O)CCNC(=O)OCc2ccccc2)c1`, in test [4], the Ratio IC50 is 41. Further, in test [2], the IC50 was found to be 17000 nM. Further, the inhibition in test [1] turned out to be 73%. Further, the pIC50 in test [3] is 6.38.

As for `CC(=O)N(CCCN(C)S(=O)(=O)c1ccc(Oc2ccccc2)cc1)C(CC(=O)OC(C)C)c1cccc(Cl)c1` (stereo unspecified), the inhibition in test [1] came to 17%.
